Measurements collected from several papers.
In brackets after ≈: the same amount, converted by molar mass.

SMILES | target or system | test | system | conditions | quantity | value
O=C(Nc1ccc(Oc2nnc(-c3ccc(Cl)cc3)c3ccccc23)cc1)c1ccccc1 | HepG2 | cell growth or viability, MTT | – | 0.625 µM | cell death | 87.9%
CN(C)c1ccc(O)c2c1C[C@H]1C[C@H]3[C@H](N(C)C)C(O)=C(C(N)=O)C(=O)[C@@]3(O)C(O)=C1C2=O | Mycobacterium tuberculosis | microbial growth, broth dilution | H37RV | 7 days, pH 7.4 | MIC | 0.2 µg/mL (≈ 0.437 µM)
CNc1ncc2c(/C=C/C(=O)N3CCC(OC)CC3)nn(C(C)C)c2n1 | OE33 | cell growth or viability, resazurin | – | 5 days | EC50 | 13.1 µM
C=CC(=O)NC1CCN(c2ncc3ncnc(Nc4ccc(Oc5ccc6c(c5)ncn6C)c(C)c4)c3n2)CC1 | SH-10-TC | cell growth or viability | – | – | EC50 | 0.0743 µM
CN(C)c1cc(NC(=O)Cc2ccccc2)c(O)c2c1C[C@H]1C[C@H]3[C@H](N(C)C)C(O)=C(C(N)=O)C(=O)[C@@]3(O)C(O)=C1C2=O | Mycobacterium tuberculosis | microbial growth, broth dilution | H37RV | 7 days, pH 7.4 | MIC | 3.1 µg/mL (≈ 5.25 µM)
CC(=NNC(=O)c1ccc(N)cc1)c1ccc(Nc2nnc(-c3ccc(Cl)cc3)c3ccccc23)cc1 | HepG2 | cell growth or viability, MTT | – | 0.312 µM, 24 h | viability | 98.2%
CNc1ncc2c(/C=C/C(=O)N3CCC(CCO)CC3)nn(CC3CCCC3)c2n1 | OE33 | cell growth or viability, resazurin | – | 5 days | EC50 | > 30 µM
O=C(C=Cc1ccccc1)Nc1ccc(Oc2nnc(-c3ccc(Cl)cc3)c3ccccc23)cc1 | HepG2 | cell growth or viability, MTT | – | 10 µM | cell death | 97.4%
CN(C)c1cc(NC(=O)CCc2ccccc2)c(O)c2c1C[C@H]1C[C@H]3[C@H](N(C)C)C(O)=C(C(N)=O)C(=O)[C@@]3(O)C(O)=C1C2=O | Mycobacterium tuberculosis | microbial growth, broth dilution | H37RV | 7 days, pH 7.4 | MIC | 12.5 µg/mL (≈ 20.7 µM)
